From BindingDB's records for doi:10.1021/jm020875j (Boehringer Ingelheim Pharma, 2002)

biological target: Sodium channel protein type 1/2/3 subunit alpha (Rattus norvegicus, UniProt P04774+P04775+P08104); experiment: Displacement of [3H]BTX from sodium channel of rat cerebral cortex synaptosomes
Summary of the method: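 Synaptosomal membranes from rat cerebral cortex incubated 1 h at 37 °C with 1 nmol/L [3H]BTX-B in choline Cl/HEPES-Tris buffer pH 7.4 containing glucose, KCl and MgSO4, plus scorpion venom. Nonspecific binding defined with 100 μmol/L aconitine. Stopped by vacuum filtration through glass fiber and two buffer washes.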

SMILES	Ki [µM]
CO[C@H](C)CN1CCC2(C)c3cccc(O)c3C[C@@H]1C2(C)C	3.31
COc1ccc2c(c1)[C@]13CCCC[C@@H]1[C@H](C2)N(C)CC3 [DEXTROMETHORPHAN]	4.8
C[C@H](CN1CCC2(C)c3ccc(O)cc3C[C@@H]1C2(C)C)OCc1ccccc1	0.382
CO[C@H](C)CN1CCC2(C)c3cccc(O)c3C[C@H]1C2(C)C	10
C[C@@H](CN1CCC2(C)c3ccc(O)cc3C[C@@H]1C2(C)C)OCc1ccccc1	0.312
CN(c1nc2ccccc2s1)C1CCN(C[C@H](O)COc2ccc(F)c(F)c2)CC1	0.203
CC1[C@H]2Cc3c(O)cccc3C1(C)CCN2C[C@@H](C)OCc1ccccc1 (some centres undefined)	0.153
CC12CCN(CCc3ccccc3)[C@H](Cc3cc(O)ccc31)C2(C)C	1.06
CO[C@@H](C)CN1CCC2(C)c3ccccc3C[C@@H]1C2(C)C	4.7
C[C@H](CN1CCC2(C)c3ccc(O)cc3C[C@H]1C2(C)C)Oc1ccccc1	0.864
COC(C)CN1CCC2(C)c3ccc(O)cc3C[C@@H]1C2(C)C (some centres undefined)	> 10
CO[C@@H](C)CN1CCC2(C)c3cccc(O)c3C[C@@H]1C2(C)C	0.783
C[C@@H](CN1CCC2(C)c3ccc(O)cc3C[C@H]1C2(C)C)OCc1ccccc1	1.87
CC(CN1CCC2(C)C[C@@H]1Cc1c(O)cccc12)OCc1ccccc1 (some centres undefined)	0.047
C[C@@H](CN1CCC2(C)c3cccc(O)c3C[C@@H]1C2(C)C)OCC1CCCCC1	0.208
Cc1cccc(C)c1OC[C@@H](C)N	22.7
C[C@@H](CN1CCC2(C)c3ccc(O)cc3C[C@H]1C2(C)C)Oc1ccccc1	1.53
COC(C)CN1CCC2(C)c3cc(O)ccc3C[C@@H]1C2(C)C (some centres undefined)	6.01
CO[C@@H](C)CN1CCC2(C)c3cccc(O)c3C[C@H]1C2(C)C	10
Cc1ccc(-c2nc(C)c(CN3CCN(C(c4ccccc4)c4ccccc4)CC3)[nH]2)cc1 [Lifarizine]	0.259
C[C@H](CN1CCC2(C)c3cccc(O)c3C[C@@H]1C2(C)C)OCC1CCCCC1	0.241
CC12CCN(CCc3ccccc3)[C@@H](Cc3cc(O)ccc31)C2(C)C	1.29
C[C@H](CN1CCC2(C)c3ccc(O)cc3C[C@H]1C2(C)C)OCc1ccccc1	1.23
COC(C)CN1CCC2(C)c3c(O)cccc3C[C@@H]1C2(C)C (some centres undefined)	8.99
C[C@H](CN1CCC2(C)c3cccc(O)c3C[C@H]1C2(C)C)OCc1ccccc1	1.49
C[C@H](CN1CCC2(C)c3ccc(O)cc3C[C@@H]1C2(C)C)Oc1ccccc1	0.662
CC1[C@H]2Cc3c(O)cccc3C1(C)CCN2C[C@H](C)OCc1ccccc1 (some centres undefined)	0.054
C[C@@H](CN1CCC2(C)c3ccc(O)cc3C[C@@H]1C2(C)C)Oc1ccccc1	0.149
C[C@@H](CN1CCC2(C)c3cccc(O)c3C[C@H]1C2(C)C)OCc1ccccc1	1.33
